Compound activity as filed in PubChem BioAssay.
A selection: hits, their analogues and other compounds. The true share with any hit is near 2%.
SR-BI HDL uptake: inhibitors of mouse SR-BI mediated HDL lipid uptake. AID 488896. inhibition, % at 12.5 µM. Q61009. actives 0.96% (n = 320,000). ldlA[mSR-BI] CHO cells, DiI-HDL uptake fluorescence, 3 h;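 active = mean replicate inhibition of at least 70% and a set share of replicates each scoring 70 or more; inconclusive = meets just one of the two criteria; inactive = fails both criteria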
HGIII-sPLA2 inh: Inhibits HGIII-sPLA2 liposome hydrolysis, primary screen; actives 0.56% (n = 370,000); inhibition, % at 12.2 µM; QFRET BODIPY PC-A2 liposome hydrolysis, fluorescence; Q9NZ20;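 active = inhibition above mean plus 3 SD of compounds lying within the high and low control bounds, cut at about 19% in these data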
Target sequence (Q9NZ20 whole entry, looked up): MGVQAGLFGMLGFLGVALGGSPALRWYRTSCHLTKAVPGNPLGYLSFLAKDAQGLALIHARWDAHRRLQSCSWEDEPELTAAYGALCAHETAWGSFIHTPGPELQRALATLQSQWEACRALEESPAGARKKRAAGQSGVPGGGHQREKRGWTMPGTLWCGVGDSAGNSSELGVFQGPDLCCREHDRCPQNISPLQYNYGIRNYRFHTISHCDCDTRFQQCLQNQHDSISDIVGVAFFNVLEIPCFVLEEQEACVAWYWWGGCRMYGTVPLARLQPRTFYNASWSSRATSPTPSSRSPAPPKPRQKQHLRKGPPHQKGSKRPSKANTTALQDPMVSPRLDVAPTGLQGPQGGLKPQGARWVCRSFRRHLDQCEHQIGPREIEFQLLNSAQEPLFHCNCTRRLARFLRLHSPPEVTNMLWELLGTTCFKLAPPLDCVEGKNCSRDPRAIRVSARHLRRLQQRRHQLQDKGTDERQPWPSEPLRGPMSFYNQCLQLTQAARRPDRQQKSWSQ
XiGFP reactiv: X-chromosome reactivation activator; AID 743238; XiGFP mouse fibroblasts, % GFP-positive cells imaging, 3 d; cells co-treated with 5-aza-dC sensitizer; scaled so ellipticine positive control = 100%; actives 0.055% (n = 360,000); activation, % at 7.58 µM;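 active = mean normalized replicate activation at least 10% and every replicate at or above 10%; inconclusive = only one of the two criteria met; inactive = mean below 10% and not all replicates reach 10%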
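Material: XiGFP fibroblasts, SV40-immortalized; Buffer or medium: DMEM containing 5-aza-dC; Compound dosing: single point; Times: 3 days compound exposure.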
NSD2 HMT inh: blocks human histone methyltransferase NSD2; O96028; inhibition, % at 12.5 µM; actives 0.54% (n = 310,000); NSD2 peptide methylation, AlphaScreen, 120 min; in the data active = inhibition above about 50%
SR-BI uptake up: activators of SR-BI mediated HDL lipid uptake; CHO ldlA[mSR-BI] cells, DiI-HDL uptake fluorescence, 3 h; 100 = double the neutral-control signal; activation, % at 12.5 µM; actives 0.096% (n = 320,000);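 active = mean replicate activation of at least 60% and every replicate at or above 60%; inconclusive = mean or all-replicate condition met, but not both; inactive = mean below 60% and not all replicates reaching 60%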
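material = CHO ldlA[mSR-BI] cells | medium = Ham's F12 with 0.5% BSA, HEPES 25 mM, pH 7.4 | reagent = fluorescent DiI-HDL, 10 µg/mL final | compound dosing = single-point compound dose | incubation = 3 h, 37 °C | measured by = bottom-read fluorescence, 550/595 nm | measure = HDL uptake via cellular fluorescence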
ARNT TACC3 PPI: disruptors of human ARNT/TACC3 interaction. AlphaScreen His-ARNT PAS-B/GST-TACC3 binding, luminescence; TACC3 fragment carries E629A point mutation. inhibition, % at 9.99 µM. actives 0.66% (n = 390,000);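 active = mean inhibition of replicates at least 50% and at least half of replicates each reaching 50%; inconclusive = half or more replicates reach 50% but mean below 50%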
DiI quench: counter-screen for SR-BI lipid transfer inhibitors: DiI fluorescence quenchers. AC50, µM (highest dose often 35 µM). actives 20% (n = 470). cell-free DiI-HDL fluorescence quenching, 30 min. shares compounds with SR-BI HDL uptake. AID 540326;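 active = quenching, a falling signal, with AC50 below a set limit tied to the top valid dose, actives reach about 32 µM in these data; inconclusive = no clear call, values can overlap the other calls; inactive = rising signal, and the rest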
Numbers stand for hits.

For O=S(=O)(Cc1ccccc1)NC1c2ccccc2Oc2ccccc21 the results were SR-BI HDL uptake inactive, HGIII-sPLA2 inh inactive, XiGFP reactiv inactive, NSD2 HMT inh inactive, SR-BI uptake up inactive and ARNT TACC3 PPI inactive.
For C[C@@H]1CCCCO[C@@H](CN(C)S(=O)(=O)c2ccc(Cl)cc2)[C@@H](C)CN([C@H](C)CO)C(=O)c2cc(NS(=O)(=O)c3ccccc3)ccc2O1 the results were XiGFP reactiv inactive and ARNT TACC3 PPI inactive.
For O=C(CSc1nnc(-c2cccnc2)o1)Nc1ccc(F)cc1 the results were HGIII-sPLA2 inh inactive, XiGFP reactiv inactive and NSD2 HMT inh inactive.
Screening Nc1nc(COC(=O)C2CC(=O)N(Cc3ccccc3)C2)nc(Nc2ccccc2)n1 (configuration not stated) returned SR-BI HDL uptake inactive, HGIII-sPLA2 inh inactive, XiGFP reactiv inactive, NSD2 HMT inh inactive, SR-BI uptake up inactive and ARNT TACC3 PPI inactive.
Screening Cc1c(Nc2nc3ccccc3nc2N2CCN(c3ccccc3)CC2)c(=O)n(-c2ccccc2)n1C returned SR-BI HDL uptake inconclusive, HGIII-sPLA2 inh inactive, NSD2 HMT inh inactive, SR-BI uptake up inactive, ARNT TACC3 PPI inactive and DiI quench inactive.
`Cc1cc(CSC(=N)N)c(CSC(=N)N)cc1C` gave SR-BI HDL uptake inactive, HGIII-sPLA2 inh inactive, XiGFP reactiv inactive, NSD2 HMT inh inactive, SR-BI uptake up inactive and ARNT TACC3 PPI inactive.
For O=C(Nc1ccc(N2CCOCC2)cc1)c1cccc(S(=O)(=O)N2CCC(Cc3ccccc3)CC2)c1 the results were SR-BI HDL uptake 93.1, HGIII-sPLA2 inh inactive, NSD2 HMT inh inactive, SR-BI uptake up inactive, ARNT TACC3 PPI inactive and DiI quench inactive.
`O=C(NCCn1cc(SCC(=O)N2CCOCC2)c2ccccc21)c1c(F)cccc1F` gave SR-BI HDL uptake inactive, HGIII-sPLA2 inh inactive, XiGFP reactiv inactive, SR-BI uptake up inactive, ARNT TACC3 PPI inactive and DiI quench inactive.
For CCC(=O)N1C[C@H](C)[C@H](OC)CN(C)C(=O)c2cc(NC(=O)C3CC3)ccc2OC[C@H]1C the results were XiGFP reactiv inactive and ARNT TACC3 PPI inactive.
For CCCC(=O)Nc1nc(C(=O)OCC)cs1 the results were SR-BI HDL uptake inactive, HGIII-sPLA2 inh inactive, NSD2 HMT inh inactive, SR-BI uptake up inactive and ARNT TACC3 PPI inactive.
`CCS(=O)(=O)Nc1ccc(-c2ccc(NS(=O)(=O)CC)c(OC)c2)cc1OC` gave SR-BI HDL uptake inactive, HGIII-sPLA2 inh inactive, NSD2 HMT inh inactive, SR-BI uptake up inactive and ARNT TACC3 PPI inactive.
For O=C(NCc1cccs1)C1CC(=O)N(c2ccc(F)cc2)C1 (configuration not stated) the results were SR-BI HDL uptake inactive, HGIII-sPLA2 inh inactive, NSD2 HMT inh inactive, SR-BI uptake up inactive and ARNT TACC3 PPI inactive.
`CCN(C(=O)COn1nnc2ccc(S(=O)(=O)N(C)C)cc21)C1CCS(=O)(=O)C1` (configuration not stated) gave SR-BI HDL uptake inactive, HGIII-sPLA2 inh inactive, XiGFP reactiv inactive, NSD2 HMT inh inactive, SR-BI uptake up inactive and DiI quench inactive.
Screening COc1ccc(CCNC(=O)CCC(=O)N2CC(C)Oc3ccc(Cl)cc32)cc1OC (configuration not stated) returned SR-BI HDL uptake inconclusive, HGIII-sPLA2 inh inactive, XiGFP reactiv inactive, SR-BI uptake up inactive, ARNT TACC3 PPI inactive and DiI quench inactive.
Cc1sc(NC(=O)c2cccc([N+](=O)[O-])c2)c(C(N)=O)c1-c1ccc(C(C)(C)C)cc1 was read as SR-BI HDL uptake 77.1, HGIII-sPLA2 inh inactive, NSD2 HMT inh inactive, SR-BI uptake up inactive, ARNT TACC3 PPI inactive and DiI quench inactive.
Screening O=C(NCC1CCCO1)c1ccc2c(c1)N(Cc1ccc(F)cc1Cl)C(=O)CS2 (configuration not stated) returned SR-BI HDL uptake inactive, HGIII-sPLA2 inh inactive, XiGFP reactiv inactive, NSD2 HMT inh inactive, SR-BI uptake up inactive, ARNT TACC3 PPI inactive and DiI quench inactive.
`CC1CCCCC1NC(=O)c1nn(C)c2c1CS(=O)(=O)c1ccccc1-2` (configuration not stated) gave SR-BI HDL uptake 77.7, HGIII-sPLA2 inh inactive, XiGFP reactiv inactive, NSD2 HMT inh inactive, SR-BI uptake up inactive, ARNT TACC3 PPI inactive and DiI quench inactive.
Screening COc1ccc(C)cc1S(=O)(=O)N(C)CC(=O)NC1CCCCC1 returned SR-BI HDL uptake inactive, HGIII-sPLA2 inh inactive, NSD2 HMT inh inactive, SR-BI uptake up inactive and ARNT TACC3 PPI inactive.
For O=C(CSc1cn(CCNC(=O)c2cccs2)c2ccccc12)NCC1CCCO1 (configuration not stated) the results were SR-BI HDL uptake inactive, HGIII-sPLA2 inh inactive, XiGFP reactiv inactive, SR-BI uptake up inactive, ARNT TACC3 PPI inactive and DiI quench inactive.
Screening COc1ccc2[nH]c(C(=O)N/N=C/c3ccccc3OC)cc2c1 returned HGIII-sPLA2 inh inactive, XiGFP reactiv inactive, NSD2 HMT inh inactive and ARNT TACC3 PPI inactive.
`COc1ccc(NC(=O)Nc2ccc3c(c2)C(=O)N([C@@H](C)CO)C[C@H](C)[C@H](CN(C)S(=O)(=O)c2cccs2)OCCCC[C@H](C)O3)cc1` gave XiGFP reactiv inactive and ARNT TACC3 PPI inactive.
Screening C[C@H](CO)N1C[C@H](C)[C@@H](CN(C)S(=O)(=O)c2ccccc2)Oc2c(NS(=O)(=O)c3ccc(Cl)cc3)cccc2C1=O returned XiGFP reactiv inactive and ARNT TACC3 PPI inactive.
CCc1ccc(NC(=O)C2CCCN(S(=O)(=O)c3ccc4[nH]c(=O)ccc4c3)C2)cc1 (configuration not stated) was read as SR-BI HDL uptake 103.8, HGIII-sPLA2 inh inactive, XiGFP reactiv inactive, NSD2 HMT inh inactive, SR-BI uptake up inactive, ARNT TACC3 PPI inactive and DiI quench inactive.
Cc1nc(NCc2cccnc2)c2c3c(sc2n1)CC(C)CC3 (configuration not stated) was read as SR-BI HDL uptake inconclusive, HGIII-sPLA2 inh inactive, XiGFP reactiv inactive, NSD2 HMT inh inactive, SR-BI uptake up inactive, ARNT TACC3 PPI inactive and DiI quench inactive.
Screening COc1cc(C(=O)Nc2cccc(S(=O)(=O)N3CCCC3)c2)c([N+](=O)[O-])cc1OC returned SR-BI HDL uptake 74.3, HGIII-sPLA2 inh inactive, XiGFP reactiv inactive, NSD2 HMT inh inactive, SR-BI uptake up inactive and ARNT TACC3 PPI inactive.
`COc1cccc(-c2nnc(SC(C(=O)c3c[nH]c4ccccc34)c3ccccc3)n2C)c1` (configuration not stated) gave SR-BI HDL uptake 75, HGIII-sPLA2 inh inactive, XiGFP reactiv inactive, NSD2 HMT inh inactive, SR-BI uptake up inactive, ARNT TACC3 PPI inactive and DiI quench inactive.
`Cc1sc(NC(=O)Cc2ccc3c(c2)OCO3)nc1-c1ccc2c(c1)CCN2C(=O)c1cccc(F)c1` gave SR-BI HDL uptake 77, HGIII-sPLA2 inh inactive, XiGFP reactiv inactive, NSD2 HMT inh inactive, SR-BI uptake up inactive, ARNT TACC3 PPI inactive and DiI quench inactive.
